Screening results (PubChem BioAssay)
Only a selection was taken, and hits are over-represented in it overall.
A1 apoptosis 2: A1 inhibitors via caspase activation, primary screen, cell-based, luminescence, HTS, two replicates; MEF A1-2A-BIM cells, caspase-Glo luminescence, 3 h; percent of clofoctol response, DMSO zero; caspase activation, % (concentration not given with the values); 24,000 tested, under 10 active; AID 2465, 2010; in the data active = caspase activation above about 5.9%; inconclusive = no clear call, values can overlap the other calls; inactive = below about 2.2%
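System: mouse embryonic fibroblasts co-expressing A1 and BIM (A1-2A-BIM), primed for A1 dependence; amount: 2500 cells/well; doses: 50 nL pinned compound; schedule: cells settled overnight, compound exposure 3 h at 37 °C, 5% CO2; detection: Caspase-Glo 3/7 luminescence, 1 h at room temperature; read-out: Caspase-3/7 activation, seen as rise in luminescence signal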
T cruzi HTS: inhibitors of intracellular Trypanosoma cruzi, primary screen, cell-based, plate reader, single point, set 2; actives 4.9% (n = 22,000); activity score (inhibition), % at 5.01 µM; intracellular Trypanosoma cruzi in host cells; in the data active = activity score above about 55%; inconclusive = no clear call, values can overlap the other calls;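 note: parasites and compound incubated about four days before reading; 0% = median of neutral control wells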
INS-1E rescue: protection of INS-1E cells from cytokine death, primary screen, ATP luminescence, single point. INS-1E cytokine-induced death, 48 h; normalised: neutral wells 0, positive control 100. protection from cytokine-induced ATP loss, % at 10 µM. actives 0.1% (n = 20,000);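 active = mean replicate protection from cytokine-induced ATP loss at least 50% and at least 75% of replicates each reaching 50%; inconclusive = meets only one of the two criteria, mean or replicate share; inactive = fails both the mean and replicate share criteria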
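Assay system – rat INS-1E insulinoma cell line · Quantity – 8000 cells per well · Buffer or medium – RPMI without phenol red, 5% FBS · Schedule – 48 h co-treatment, 10 min post-lysis read · Technique – luminescent ATP assay (CellTiter-Glo)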
The depositor's hits bear a star; ? = inconclusive; / = no result shown.

SMILES	A1 apoptosis 2	T cruzi HTS	INS-1E rescue
O=C(NO)c1cccc(C(=O)N/N=C/c2cc(Br)cc([N+](=O)[O-])c2O)c1	1	6	-29
Cc1ccc(S(=O)(=O)Nc2ccc3c(c2)CC(=O)N([C@@H](C)CO)C[C@H](C)[C@@H](CN(C)S(=O)(=O)c2cccs2)O3)cc1	0	-13	-2
C[C@@H]1CN([C@H](C)CO)C(=O)c2cc(NC(=O)Nc3cccc4ccccc34)ccc2O[C@@H]1CN(C)Cc1ccc(C(F)(F)F)cc1	0	75*	-11
C[C@@H]1CN([C@@H](C)CO)C(=O)c2cccc(NC(=O)c3nc4ccccc4s3)c2O[C@H]1CN(C)CC1CC1	0	-20	-20
O=C(CCCCCCC(=O)Nc1ccccc1O)N/N=C/c1cccnc1Cl	/	-6	11
COc1ccc(S(=O)(=O)N(C)C[C@H]2Oc3ccc(NS(=O)(=O)c4ccc(C)cc4)cc3CC(=O)N([C@H](C)CO)C[C@H]2C)cc1	1	64*	7
Cc1ccc(S(=O)(=O)N(C)C[C@@H]2Oc3ccc(NC(=O)Nc4cccc5ccccc45)cc3CC(=O)N([C@@H](C)CO)C[C@@H]2C)cc1	/	-6	-15
C[C@@H]1CN([C@@H](C)CO)C(=O)c2cccc(NC(=O)c3nc4ccccc4s3)c2O[C@H]1CN(C)CC1CCCCC1	-1	44	-61
C[C@@H]1CCCCO[C@@H](CN(C)C(=O)NC2CCCCC2)[C@@H](C)CN([C@H](C)CO)C(=O)c2cc(NC(=O)Nc3ccc(C(F)(F)F)cc3)ccc2O1	1	72*	-1
C[C@H]1CN([C@@H](C)CO)C(=O)Cc2cc(NC(=O)NC3CCCCC3)ccc2O[C@@H]1CN(C)Cc1ccc(C(=O)Nc2ccccc2N)cc1	-1	/	/
O=S(=O)(NC1CCN(Cc2cccc(OCCO)c2)CC1)c1cc(C(F)(F)F)ccc1Cl	-1	/	/
C[C@@H]1CN([C@@H](C)CO)C(=O)c2cc(NS(=O)(=O)c3ccc(F)cc3)ccc2O[C@@H]1CN(C)Cc1ccc(C(F)(F)F)cc1	-1	?	-31
COc1ccc(NC(=O)Nc2ccc3c(c2)C(=O)N([C@H](C)CO)C[C@H](C)[C@@H](CN(C)CC2CCCCC2)OCCCC[C@@H](C)O3)cc1	/	76*	-17
C[C@@H]1CN([C@H](C)CO)C(=O)c2cccc(N(C)C)c2O[C@H]1CN(C)Cc1ccc(C(=O)O)cc1	-1	-17	6
C[C@H]1CN([C@@H](C)CO)C(=O)Cc2cc(NS(=O)(=O)c3ccc(Cl)cc3)ccc2O[C@H]1CN(C)CC1CCCCC1	3	73*	-18
C[C@@H]1CN([C@@H](C)CO)C(=O)c2cc(NS(=O)(=O)c3ccc(F)cc3)ccc2O[C@H]1CN(C)CC1CC1	/	7	-5
C[C@H]1CN([C@@H](C)CO)C(=O)c2cccc(NC(=O)c3ccncc3)c2O[C@@H]1CN(C)Cc1ccc(C(F)(F)F)cc1	0	78*	17
COc1cc(/C=C/C=N/NC(=O)c2ccc(C(=O)NO)cc2)ccc1O	-1	-9	-4
C[C@H](CO)N1C[C@H](C)[C@@H](CN(C)Cc2ccc(C(=O)Nc3ccccc3N)cc2)Oc2c(NC(=O)Nc3ccc(F)cc3)cccc2C1=O	/	52	-9
CC(C)NC(=O)Nc1cccc2c1O[C@@H](CN(C)Cc1ccc(C(=O)Nc3ccccc3N)cc1)[C@@H](C)CN([C@H](C)CO)C2=O	-2	31	-14
CC(C)NC(=O)N(C)C[C@H]1Oc2ccc(NC(=O)Nc3ccccc3)cc2CC(=O)N([C@H](C)CO)C[C@@H]1C	0	/	/
C[C@H](CO)N1C[C@H](C)[C@@H](CN(C)Cc2ccc(Cl)c(Cl)c2)Oc2ccc(NS(=O)(=O)c3ccc(Cl)cc3)cc2CC1=O	0	/	/
C[C@@H]1CN([C@H](C)CO)C(=O)Cc2cc(NC(=O)Nc3ccc4c(c3)OCO4)ccc2O[C@@H]1CN(C)Cc1ccc2c(c1)OCO2	0	22	-14
C[C@H]1CN([C@@H](C)CO)C(=O)Cc2cc(NC(=O)Cc3ccccc3)ccc2O[C@@H]1CN(C)Cc1ccc(-c2ccccc2)cc1	/	64*	-19
C[C@@H]1CN([C@@H](C)CO)C(=O)Cc2cc(NC(=O)C3CCCCC3)ccc2O[C@@H]1CN(C)S(=O)(=O)c1cn(C)cn1	/	-27	8
C[C@@H]1CN([C@H](C)CO)C(=O)Cc2cc(NC(=O)Nc3ccc(F)cc3)ccc2O[C@@H]1CN(C)Cc1ccc(Oc2ccccc2)cc1	0	71*	-53
C[C@@H]1CN([C@H](C)CO)C(=O)c2cc(NC(=O)Nc3cccc4ccccc34)ccc2O[C@@H]1CN(C)Cc1ccc2c(c1)OCO2	1	-5	-9
COc1ccc(S(=O)(=O)Nc2ccc3c(c2)CC(=O)N([C@@H](C)CO)C[C@@H](C)[C@@H](CN(C)Cc2ccc(-c4ccccc4)cc2)O3)cc1	0	64*	-32
C[C@@H]1CN([C@@H](C)CO)C(=O)c2cccc(NC(=O)Nc3ccc(C(F)(F)F)cc3)c2O[C@@H]1CN(C)S(=O)(=O)c1ccc(Cl)cc1	0	70*	-107
